Experimental data from ChEMBL document CHEMBL3244172, “Easily hydrolyzable, water-soluble derivatives of (+/-)-alpha-5-[1-(indol-3-yl)ethyl]-2-methylamino-delta2-thiazoline-4-one, a novel antiviral compound” (J Med Chem, 1979).
The source made the active and inactive calls. The calls are words filed in the database; no cut-off is given here.

Experiments:
[1] = system: MDCK; test: Cytotoxicity against MDCK cells infected with Influenza A virus Port Chalmers/1/73 (H3N2) up to 100 ug/ml after 3 days by carbol fuchsin staining-based assay; type: cell-based, Canis lupus familiaris; conditions: dog, 72 h
Method in brief: (§1)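 MDCK monolayers infected with influenza had compound in the agar overlay and were incubated 3 days at 33 °C. Monolayers were stained with carbol fuchsin or neutral red. MCC is the lowest concentration causing morphological cell abnormalities.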

[2] = system: Coxsackievirus B1; test: Antiviral activity against Coxsackievirus B1 infected in human HeLa cells assessed as plaque reduction up to 100 ug/ml after 42 hrs by agar diffusion method; type: functional, organism-based
Method in brief: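 Compound mixed at varying concentrations into the agar overlay above Coxsackie B1-infected HeLa monolayers. Incubated 37 °C for 42 h. PDD50 is the lowest concentration giving ≥50% fewer plaques than untreated controls.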

[3] = system: HeLa; test: Cytotoxicity against human HeLa cells infected with Coxsackievirus B1 up to 100 ug/ml after 42 hrs by carbol fuchsin staining-based assay; type: cell-based
Method in brief: (§2)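 HeLa monolayers infected with Coxsackie B1 under an agar overlay holding varying compound concentrations, incubated 37 °C, 42 h. Monolayers stained with carbol fuchsin or neutral red. MCC is the lowest concentration causing morphological abnormalities.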

[4] = system: Influenza A virus; test: Antiviral activity against Influenza A virus Port Chalmers/1/73 (H3N2) infected in MDCK cells assessed as plaque reduction up to 100 ug/ml after 3 days by agar diffusion method; type: functional, organism-based
Method in brief: (§3)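 Plaque reduction: varying compound concentrations were put in the agar overlay above infected monolayers. Coxsackie B1/HeLa was incubated 42 h at 37 °C; influenza/MDCK 3 days at 33 °C. PDD50 is the lowest concentration giving ≥50% fewer plaques than untreated controls.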

[5] = Stability in unbuffered aqueous solutions at pH >6 assessed as compound decarboxylation; type: physicochemical
[6] = Stability in unbuffered aqueous solutions at pH >6 assessed as compound hydrolysis; type: physicochemical; conditions: unbuffered aqueous solution
[7] = Solubility in water; type: physicochemical; conditions: buffer
[8] = system: Influenza A virus; test: Antiviral activity against Influenza A virus Port Chalmers/1/73 (H3N2) infected in MDCK cells assessed as plaque reduction after 3 days by agar diffusion method; type: functional; method in brief: as §3
[9] = Cytotoxicity against MDCK cells infected with Influenza A virus Port Chalmers/1/73 (H3N2) after 3 days by carbol fuchsin staining-based assay; type: cell-based, Canis lupus familiaris; conditions: dog; method in brief: as §1
[10] = system: Coxsackievirus B1; test: Antiviral activity against Coxsackievirus B1 infected in human HeLa cells assessed as plaque reduction after 42 hrs by agar diffusion method; type: functional; method in brief: as §3
[11] = system: Influenza A virus; test: Antiviral activity against Influenza A virus Port Chalmers/1/73 (H3N2) infected in MDCK cells at 1 mg/ml by agar diffusion method; type: functional; conditions: read-out: DIZ
Method in brief: (§4)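 Agar diffusion: compounds were diluted to 1 mg/mL in Eagle's MEM from stocks of 10 mg/mL in water or 100 mg/mL in DMSO. 0.02 mL went into 6 mm wells cut in the agar overlay above infected monolayers (influenza in MDCK, Coxsackie B1 in HeLa). Read-out was the diameter (mm) of the plaque-free inhibition zone around each well.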

[12] = system: Coxsackievirus B1; test: Antiviral activity against Coxsackievirus B1 infected in human HeLa cells at 1 mg/ml by agar diffusion method; type: functional; conditions: Enterovirus B; read-out: DIZ; method in brief: as §4
[13] = Cytotoxicity against human HeLa cells infected with Coxsackievirus B1 after 42 hrs by carbol fuchsin staining-based assay; type: cell-based; method in brief: as §2
[14] = Stability in aqueous solutions at neutral pH; type: physicochemical; conditions: buffer
[15] = system: Influenza A virus; test: Antiviral activity against Influenza A virus Port Chalmers/1/73 (H3N2) infected in ferret assessed as serum antibody response to virus infection at 16 mg/kg administered intranasally 7 times on day 0 and 9 times on day 1 to day 3 by serum antibody response test relative to untreated control; type: functional, organism-based; design: dose 16 mg/kg
Method in brief: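 Dosing was as in the other ferret groups: infected ferrets, hourly intranasal 0.2 mL of 50 mg/mL in water, 7 doses on day 0 and 9 on days +1 to +3. Blood was taken by cardiac puncture under Penthrane/N2O/O2 before and 10 days after infection. Sera were KIO4-treated to remove nonspecific inhibitors, then tested by hemagglutination inhibition against the infecting virus.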

Compound	Activity [1]	Activity [2]	Activity [3]	Activity [4]	PDD50 [8]	MCC at 72 h [9]	PDD50 [10]	zone of inhibition at 1000 µg/mL [11]	zone of inhibition at 1000 µg/mL [12]	MCC at 42 h [13]	other results
CNC1=NC(=O)C(C(C)c2cn(C(=O)OCc3ccccc3)c3ccccc23)S1 (racemic)	Non-toxic	inactive	Non-toxic	inactive	–	–	–	–	–	–	–
CNC1=NC(=O)C(C(C)c2cn(C(=O)c3ccccc3C(=O)O)c3ccccc23)S1 (racemic) [listing 1 of 2 here]	–	inactive	–	inactive	–	–	–	–	–	–	–
CNC1=NC(=O)C(C(C)c2cn(C(=O)OC(C)CN(C)C)c3ccccc23)S1.Cl (racemic)	–	–	–	–	–	–	–	–	–	–	Stability [5]: Unstable; Stability [6]: Unstable; solubility [7]: soluble
CNC1=NC(=O)C(C(C)c2cn(C(=O)CCC(=O)O)c3ccccc23)S1 (racemic)	–	–	–	–	>100 µg/mL	> 100 µg/mL	100 µg/mL	0 mm	0 mm	> 100 µg/mL	–
CNC1=NC(=O)C(C(C)c2cn(C(=O)CCC(=O)[O-])c3ccccc23)S1.[Na+] (racemic)	–	–	–	–	–	–	–	–	–	–	Stability [14]: Stable; solubility [7]: soluble
CNC1=NC(=O)C(C(C)c2cn(C(=O)OCC(C)(C)[N+](C)(C)C)c3ccccc23)S1.[I-] (racemic)	Non-toxic	inactive	Non-toxic	inactive	–	–	–	–	–	–	–
CNC1=NC(=O)C(C(C)c2cn(C(=O)OC(C)CN(C)C)c3ccccc23)S1 (racemic)	–	–	–	–	0.5 µg/mL	10 µg/mL	20 µg/mL	31 mm	25 mm	100 µg/mL	–
CNC1=NC(=O)C(C(C)c2cn(C(=O)OCC(C)(C)N(C)C)c3ccccc23)S1 (racemic) [listing 1 of 2 here]	–	–	–	–	–	–	–	–	–	–	Activity [15]: Active
CNC1=NC(=O)C(C(C)c2cn(C(=O)c3ccccc3C(=O)O)c3ccccc23)S1 (racemic) [listing 2 of 2 here]	Non-toxic	–	Non-toxic	–	–	–	–	–	–	–	–
CNC1=NC(=O)C(C(C)c2cn(C(=O)OCC(C)(C)N3CCOCC3)c3ccccc23)S1 (racemic)	–	–	–	–	2 µg/mL	30 µg/mL	5 µg/mL	26 mm	24 mm	100 µg/mL	–
CNC1=NC(=O)C(C(C)c2cn(C(=O)CCC(=O)OC)c3ccccc23)S1 (racemic)	Non-toxic	inactive	Non-toxic	inactive	–	–	–	–	–	–	–
CNC1=NC(=O)C(C(C)c2cn(C(=O)OCC(C)(C)N(C)C)c3ccccc23)S1 (racemic) [listing 2 of 2 here]	–	–	–	–	0.3 µg/mL	3 µg/mL	20 µg/mL	30 mm	35 mm	100 µg/mL	–
